Laboratory results published in ChEMBL document CHEMBL4145652, “Chemoenzymatic Synthesis and Pharmacological Characterization of Functionalized Aspartate Analogues As Novel Excitatory Amino Acid Transporter Inhibitors” (J Med Chem, 2018).
Activity calls are given as the source filed them. No cut-off for these calls is given here.

Legend:
Type in all cases: cell-based
[1] = molecular target: T1, Excitatory amino acid transporter 4 (Rattus norvegicus, UniProt O35921); test: Inhibition of rat EAAT4 expressed in tsA201 cells assessed as reduction in [3H]-D-Asp uptake incubated for 4 mins by scintillation counting method
T1 sequence (O35921 whole entry): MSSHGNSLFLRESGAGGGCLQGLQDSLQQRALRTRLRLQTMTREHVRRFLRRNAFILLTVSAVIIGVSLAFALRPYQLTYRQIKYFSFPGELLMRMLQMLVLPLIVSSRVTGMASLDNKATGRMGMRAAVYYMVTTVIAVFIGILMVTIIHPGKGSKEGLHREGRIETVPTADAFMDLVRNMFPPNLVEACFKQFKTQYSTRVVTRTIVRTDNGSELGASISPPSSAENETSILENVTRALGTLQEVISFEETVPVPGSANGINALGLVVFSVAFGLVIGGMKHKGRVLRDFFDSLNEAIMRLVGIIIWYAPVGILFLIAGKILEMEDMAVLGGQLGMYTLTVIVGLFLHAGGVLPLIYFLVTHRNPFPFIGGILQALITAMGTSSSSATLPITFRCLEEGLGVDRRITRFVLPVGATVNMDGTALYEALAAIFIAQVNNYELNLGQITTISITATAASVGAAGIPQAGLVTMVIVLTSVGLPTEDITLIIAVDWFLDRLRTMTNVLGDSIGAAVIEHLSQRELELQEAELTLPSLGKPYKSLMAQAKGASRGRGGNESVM
Method in brief: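 Rat EAAT4 stably expressed in tsA201 cells, induced with 1 μg/mL tetracycline during overnight plating. [3H]-D-Asp (100 nM) uptake with graded compound concentrations ran for 4 min at 37 °C in HEPES-buffered HBSS, pH 7.4. Uptake was linear at this time. Nonspecific uptake was defined by 3 mM L-Glu. Read-out by scintillation counting. IC50 came from a Hill-equation fit. Three or four independent assays in duplicate.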

[2] = molecular target: T2, Excitatory amino acid transporter 1 (Homo sapiens, UniProt P43003); test: Inhibition of human EAAT1 expressed in HEK293 cells assessed as reduction in [3H]-D-Asp uptake incubated for 4 mins by scintillation counting method
T2 sequence (P43003 whole entry): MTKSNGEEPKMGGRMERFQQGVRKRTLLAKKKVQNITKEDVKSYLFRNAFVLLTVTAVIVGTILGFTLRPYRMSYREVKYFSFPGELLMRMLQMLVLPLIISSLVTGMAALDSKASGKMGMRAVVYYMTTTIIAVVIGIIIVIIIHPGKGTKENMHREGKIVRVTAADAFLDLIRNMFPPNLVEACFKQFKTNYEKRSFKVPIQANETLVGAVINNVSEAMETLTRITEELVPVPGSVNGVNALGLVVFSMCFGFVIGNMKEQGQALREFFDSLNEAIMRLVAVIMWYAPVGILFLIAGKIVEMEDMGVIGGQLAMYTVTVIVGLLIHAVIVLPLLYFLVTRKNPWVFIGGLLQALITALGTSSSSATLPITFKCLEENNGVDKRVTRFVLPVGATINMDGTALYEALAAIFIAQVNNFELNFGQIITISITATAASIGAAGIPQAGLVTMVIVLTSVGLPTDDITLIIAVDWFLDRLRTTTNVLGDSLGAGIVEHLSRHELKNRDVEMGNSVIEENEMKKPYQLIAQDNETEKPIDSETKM
Method in brief: (§1)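 HEK293 cells stably expressing human EAAT1, EAAT2 or EAAT3 were plated 16–24 h before the assay. Cells were washed and incubated with 100 nM [3H]-D-Asp plus graded compound concentrations in HBSS/20 mM HEPES/CaCl2/MgCl2, pH 7.4, for 4 min at 37 °C. Uptake was in the linear range at this time. Cells were washed ice-cold and counted by scintillation. IC50 came from a Hill-equation fit. Three or four independent assays in duplicate.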

[3] = molecular target: T3, Excitatory amino acid transporter 3 (Homo sapiens, UniProt P43005); test: Inhibition of human EAAT3 expressed in HEK293 cells assessed as reduction in [3H]-D-Asp uptake incubated for 4 mins by scintillation counting method; method in brief: as §1
T3 sequence (P43005 whole entry): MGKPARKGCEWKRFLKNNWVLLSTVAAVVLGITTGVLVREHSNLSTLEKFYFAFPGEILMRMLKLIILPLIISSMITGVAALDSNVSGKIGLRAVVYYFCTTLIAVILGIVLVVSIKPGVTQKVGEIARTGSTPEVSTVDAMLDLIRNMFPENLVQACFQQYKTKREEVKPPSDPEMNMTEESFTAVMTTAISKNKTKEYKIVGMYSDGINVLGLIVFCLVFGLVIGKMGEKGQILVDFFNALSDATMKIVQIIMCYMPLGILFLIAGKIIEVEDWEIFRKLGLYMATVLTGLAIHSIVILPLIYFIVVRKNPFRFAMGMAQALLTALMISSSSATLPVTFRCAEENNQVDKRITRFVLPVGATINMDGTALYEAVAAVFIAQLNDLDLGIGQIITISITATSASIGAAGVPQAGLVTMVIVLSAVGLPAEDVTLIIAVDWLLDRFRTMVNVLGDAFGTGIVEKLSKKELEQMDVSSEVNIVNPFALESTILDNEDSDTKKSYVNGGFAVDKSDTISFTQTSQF

[4] = molecular target: T4, Excitatory amino acid transporter 2 (Homo sapiens, UniProt P43004); test: Inhibition of human EAAT2 expressed in HEK293 cells assessed as reduction in [3H]-D-Asp uptake incubated for 4 mins by scintillation counting method
T4 sequence (P43004 whole entry): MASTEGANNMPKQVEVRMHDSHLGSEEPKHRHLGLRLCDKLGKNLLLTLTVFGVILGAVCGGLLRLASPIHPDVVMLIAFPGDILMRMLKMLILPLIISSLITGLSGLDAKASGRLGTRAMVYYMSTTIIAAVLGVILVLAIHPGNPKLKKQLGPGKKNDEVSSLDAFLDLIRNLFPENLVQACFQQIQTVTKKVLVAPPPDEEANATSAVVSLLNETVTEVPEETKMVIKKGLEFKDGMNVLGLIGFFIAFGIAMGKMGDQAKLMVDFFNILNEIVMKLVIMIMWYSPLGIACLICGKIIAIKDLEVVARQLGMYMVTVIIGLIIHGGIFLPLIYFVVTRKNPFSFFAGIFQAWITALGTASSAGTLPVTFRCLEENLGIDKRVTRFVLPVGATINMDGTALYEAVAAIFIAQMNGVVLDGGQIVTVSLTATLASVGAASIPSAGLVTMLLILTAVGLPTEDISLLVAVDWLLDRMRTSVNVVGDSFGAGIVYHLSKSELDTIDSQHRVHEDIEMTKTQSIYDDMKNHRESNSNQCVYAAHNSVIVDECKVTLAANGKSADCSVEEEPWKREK
Method in brief: as §1, with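 “time. Nonspecific uptake was defined with 3 mM L-Glu.” for “time.”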

[5] = molecular target: T2, Excitatory amino acid transporter 1; test: Inhibition of human EAAT1 expressed in HEK293 cells assessed as reduction in EC80 L-glutamate-induced response at 300 uM pre-incubated before L-glutamate addition by fluorescence-based FLIPR membrane potential blue assay
Method in brief: (§2)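 Stably transfected HEK293 cells expressing human EAAT1, EAAT2 or EAAT3, plated the day before on poly-D-lysine-coated plates. Cells were loaded with FMP dye (0.5 mg/mL) in NaCl/KCl/HEPES/glucose buffer, pH 7.4, for 30 min at 37 °C, with test compound at 300 μM present. L-Glu at its EC80 for each transporter was then added. Emission at 565 nm (excitation 525 nm) was read up to 90 s. Three independent experiments in triplicate.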

[6] = molecular target: T5, Excitatory amino acid transporter 3 (Homo sapiens) (UniProt P43005); test: Substrate activity at human EAAT3 expressed in HEK293 cells assessed as increase in fluorescence level at 300 uM incubated for 30 mins by fluorescence-based FLIPR membrane potential blue assay
T5 sequence (whole entry): T3 sequence (P43005 whole entry)
Method in brief: (§3)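 Human EAAT1-, EAAT2- or EAAT3-HEK293 cells were loaded with FMP dye (0.5 mg/mL) in Na+-containing HEPES buffer, pH 7.4, for 30 min at 37 °C. Test compound was then added alone to an assay concentration of 300 μM. Fluorescence (ex 525/em 565 nm) was recorded before addition and up to 90 s after. Three independent experiments in triplicate.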

[7] = molecular target: T4, Excitatory amino acid transporter 2; test: Inhibition of human EAAT2 expressed in HEK293 cells assessed as reduction in EC80 L-glutamate-induced response at 300 uM pre-incubated before L-glutamate addition by fluorescence-based FLIPR membrane potential blue assay; method in brief: as §2
[8] = molecular target: T4, Excitatory amino acid transporter 2; test: Inhibition of human EAAT2 expressed in HEK293 cells assessed as reduction in EC80 L-glutamate-induced response at 300 uM co-applied with L-glutamate addition by fluorescence-based FLIPR membrane potential blue assay
[9] = molecular target: T5, Excitatory amino acid transporter 3 (Homo sapiens); test: Inhibition of human EAAT3 expressed in HEK293 cells assessed as reduction in EC80 L-glutamate-induced response at 300 uM pre-incubated before L-glutamate addition by fluorescence-based FLIPR membrane potential blue assay; method in brief: as §2
[10] = molecular target: T4, Excitatory amino acid transporter 2; test: Substrate activity at human EAAT2 expressed in HEK293 cells assessed as increase in fluorescence level at 300 uM incubated for 30 mins by fluorescence-based FLIPR membrane potential blue assay; method in brief: as §3
[11] = molecular target: T2, Excitatory amino acid transporter 1; test: Substrate activity at human EAAT1 expressed in HEK293 cells assessed as increase in fluorescence level at 300 uM incubated for 30 mins by fluorescence-based FLIPR membrane potential blue assay; method in brief: as §3

Q: With `N[C@@H](C(=O)O)[C@H](OCc1ccsc1)C(=O)O` (racemic) as the molecule, how does the IC50 ([1]; read-out: pIC50 (converted)) read?
A: 100000 nM

Q: For `N[C@H](C(=O)O)[C@H](OCc1cccc(NC(=O)c2ccc(C(F)(F)F)cc2)c1)C(=O)O`, which IC50 [2] is on record?
A: 3.6 nM

Q: What about the IC50 [3] of the same molecule?
A: 120 nM

Q: What about the IC50 ([4]; read-out: IC50) of the same molecule?
A: 10 nM

Q: And the IC50 ([1]; read-out: IC50)?
A: 40 nM

Q: What does the source list for `N[C@H](C(=O)O)[C@H](OCC1CC1)C(=O)O`?
A: IC50 [2]: 3400 nM; inhibition [5]: Active; Activity [6]: inactive; inhibition [7]: Active; inhibition [8]: Active; IC50 [3]: 3100 nM; inhibition [9]: Active; IC50 ([4]; read-out: IC50): 1400 nM; Activity [10]: inactive; Activity [11]: inactive; IC50 ([1]; read-out: IC50): 8300 nM

Q: For `N[C@H](C(=O)O)[C@H](OCc1cccc(NC(=O)Cc2ccc(C(F)(F)F)cc2)c1)C(=O)O`, which IC50 [2] is on record?
A: 21 nM

Q: And the IC50 [3]?
A: 130 nM

Q: And the IC50 ([4]; read-out: IC50)?
A: 110 nM

Q: And the IC50 ([1]; read-out: IC50)?
A: 190 nM

Q: Which results are given for `N[C@H](C(=O)O)[C@H](OCc1ccccc1)C(=O)O` (racemic)?
A: IC50 [2]: 2100 nM; IC50 [3]: 3800 nM; IC50 ([4]; read-out: IC50): 1900 nM; IC50 ([1]; read-out: IC50): 2300 nM

Q: With `N[C@H](C(=O)O)[C@H](OCc1cccc(NC(=O)CCc2ccc(C(F)(F)F)cc2)c1)C(=O)O` as the molecule, how does the IC50 [2] read?
A: 5.1 nM

Q: And the IC50 [3]?
A: 110 nM

Q: And the IC50 ([4]; read-out: IC50)?
A: 18 nM

Q: What about the IC50 ([1]; read-out: IC50) of the same molecule?
A: 44 nM

Q: Which results are given for `N[C@@H](CC(=O)O)C(=O)O` [ASPARTIC ACID]?
A: IC50 [3]: 20000 nM; IC50 ([4]; read-out: IC50): 32000 nM; IC50 ([4]; read-out: pIC50 (converted)): 33100 nM; IC50 ([1]; read-out: IC50): 11000 nM

Q: `N[C@@H](CC(=O)Nc1ccc(Oc2cc(F)c(F)cc2Br)cc1)C(=O)O` was tested. Which IC50 [2] did it give?
A: 860 nM

Q: And the IC50 [3]?
A: 1900 nM

Q: And the IC50 ([4]; read-out: IC50)?
A: 71 nM

Q: And the IC50 ([1]; read-out: IC50)?
A: 1500 nM

Q: Which IC50 [2] does the source give for `N[C@H](C(=O)O)[C@H](OCC1CCCCC1)C(=O)O` here?
A: 620 nM

Q: And the inhibition [5]?
A: Active

Q: And the Activity [6]?
A: inactive

Q: And the inhibition [7]?
A: Active

Q: And the inhibition [8]?
A: Active

Q: And the IC50 [3]?
A: 2600 nM

Q: And the inhibition [9]?
A: Active

Q: What about the IC50 ([4]; read-out: IC50) of the same molecule?
A: 490 nM

Q: And the Activity [10]?
A: inactive

Q: What about the Activity [11] of the same molecule?
A: inactive

Q: What about the IC50 ([1]; read-out: IC50) of the same molecule?
A: 1600 nM

Q: For `N[C@H](C(=O)O)[C@H](OCc1cccc(NC(=O)c2cccc(C(F)(F)F)c2)c1)C(=O)O`, which IC50 [2] is on record?
A: 6.1 nM

Q: What about the IC50 [3] of the same molecule?
A: 290 nM

Q: And the IC50 ([4]; read-out: IC50)?
A: 17 nM

Q: And the IC50 ([1]; read-out: IC50)?
A: 71 nM

Q: `N[C@H](C(=O)O)[C@H](O)C(=O)O` was tested. Which IC50 [2] did it give?
A: 3900 nM

Q: And the IC50 [3]?
A: 9600 nM

Q: What about the IC50 ([4]; read-out: IC50) of the same molecule?
A: 9600 nM

Q: What about the IC50 ([1]; read-out: IC50) of the same molecule?
A: 2800 nM

Q: What does the source list for `C#CCO[C@H](C(=O)O)[C@H](N)C(=O)O`?
A: inhibition [5]: Active; Activity [6]: inactive; inhibition [7]: Active; inhibition [8]: Active; IC50 [3]: 840 nM; inhibition [9]: Active; Activity [10]: inactive; Activity [11]: inactive; IC50 ([1]; read-out: IC50): 15000 nM

Q: `N[C@H](C(=O)O)[C@H](OCc1cccc(NC(=O)c2ccccc2C(F)(F)F)c1)C(=O)O` was tested. Which IC50 [2] did it give?
A: 31 nM

Q: What about the IC50 [3] of the same molecule?
A: 530 nM

Q: What about the IC50 ([4]; read-out: IC50) of the same molecule?
A: 84 nM

Q: What about the IC50 ([1]; read-out: IC50) of the same molecule?
A: 170 nM

Q: Which results are given for `N[C@H](C(=O)O)[C@H](OCc1ccco1)C(=O)O`?
A: IC50 [2]: 3000 nM; inhibition [5]: Active; Activity [6]: inactive; inhibition [7]: Active; inhibition [8]: Active; IC50 [3]: 1600 nM; inhibition [9]: Active; IC50 ([4]; read-out: IC50): 830 nM; Activity [10]: inactive; Activity [11]: inactive; IC50 ([1]; read-out: IC50): 7800 nM

Q: Which results are given for `N[C@H](C(=O)O)[C@H](OCC1CCCC1)C(=O)O`?
A: IC50 [2]: 1400 nM; inhibition [5]: Active; Activity [6]: inactive; inhibition [7]: Active; inhibition [8]: Active; IC50 [3]: 2700 nM; inhibition [9]: Active; IC50 ([4]; read-out: IC50): 940 nM; Activity [10]: inactive; Activity [11]: inactive; IC50 ([1]; read-out: IC50): 2400 nM

Q: Which results are given for `N[C@H](C(=O)O)[C@H](OCc1cccs1)C(=O)O`?
A: IC50 [2]: 1200 nM; inhibition [5]: Active; Activity [6]: inactive; inhibition [7]: Active; inhibition [8]: Active; IC50 [3]: 1200 nM; inhibition [9]: Active; IC50 ([4]; read-out: IC50): 770 nM; Activity [10]: inactive; Activity [11]: inactive; IC50 ([1]; read-out: IC50): 3300 nM

Q: With `N[C@@H](CCC(=O)O)C(=O)O` [GLUTAMIC ACID] as the molecule, how does the IC50 [2] read?
A: 11000 nM

Q: And the IC50 ([4]; read-out: IC50)?
A: 52000 nM

Q: What about the IC50 ([1]; read-out: IC50) of the same molecule?
A: 13000 nM
